Measurements: ChEMBL document CHEMBL1255220, “Synthesis and antitumor effect in vitro and in vivo of substituted 1,3-dihydroindole-2-ones” (J Med Chem, 2010)
pIC50: −log10 of the molar value. The source made the active and inactive calls. No cut-off for these calls is given here.

How the values were obtained:
MCF7 [1] = experiment: Cytotoxicity against human MCF7 cells after 72 hrs by WST-1 assay; format: functional, cell-based
How it was run: (§1)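 Cells seeded at 3×10³/well; next day serially diluted compound added in triplicate; 72 h at 37 °C, 5% CO₂. Viable cells measured with WST-1 reagent (1 h), absorbance 450 nm minus 690 nm reference. IC50 is mean ± SD of at least two experiments run in triplicate. MCF-7 grown in DMEM, PC3 in RPMI, each with 10% serum.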

PC-3 [2] = experiment: Cytotoxicity against human PC3 cells after 72 hrs by WST-1 assay; format: functional, cell-based; how it was run: as §1
PC-3 [3] = experiment: Antitumor activity against human PC3 cells xenografted in sc dosed NMRI mouse assessed as tumor regression dose; format: functional
How it was run: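 1e7 PC3 cells (grown in RPMI + 10% FBS) in PBS/Matrigel 1:1 injected sc into female NMRI nude mice or female NIH-RNU nude rats. Compound dosed iv three times per week. Tumour regression dose recorded. Rat effective doses were estimated from mouse xenografts using a 0.5 mouse-to-rat conversion factor.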

[4] = AUC in mouse at 5 mg/kg, iv; format: ADME, organism-based; design: dose 5 mg/kg, route intravenous; conditions: plasma
How it was run: (§2)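 Compound given as single iv dose to mice or rats. Plasma samples prepared by protein precipitation with acetonitrile containing 1 μg/mL internal standard (3:1 v/v). Analysed by UPLC-MS/MS on a C18 reversed-phase column at 40 °C with an acetonitrile–0.05% formic acid gradient. Half-life and AUC (h ng/mL) derived from the plasma levels.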

[5] = Half life in mouse at 5 mg/kg, iv; format: ADME, organism-based; design: dose 5 mg/kg, route intravenous; conditions: in vivo; how it was run: as §2
MDA-MB-468 = experiment: Cytotoxicity against human MDA-MB-468 cells; format: functional, cell-based
[6] = Therapeutic index, ratio of MTD in rat to ED50 for antitumor activity against human PC3 cells xenografted in rat; format: cell-based, PC-3; conditions: in vivo, read-out: TI
How it was run: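 PC3 human prostate cancer cells (1e7, grown in RPMI + 10% FBS, suspended in PBS + Matrigel) were implanted sc in female nude rats (NIHRNU-M) or nude mice (NMRI/nude), with iv dosing 3×/week. Rat MTD came from a single iv dose. Effective rat doses were estimated from mouse xenografts using a mouse-to-rat conversion factor of 0.5. Index = rat toxic dose / rat effective dose.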

MDA-MB-231 = experiment: Cytotoxicity against human MDA-MB-231 cells; format: functional, cell-based
[7] = Toxicity in iv dosed rat assessed as maximum tolerated dose; conditions: in vivo
PC-3 [8] = experiment: Antitumor activity against human PC3 cells xenografted in sc dosed rat assessed as tumor regression dose; format: functional
[9] = target: Eukaryotic translation initiation factor 2 subunit 1 (Homo sapiens) (UniProt P05198); experiment: Inhibition of eIF2alpha autophosphorylation in human A2780 cells; format: cell-based
How it was run: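 MCF-7 (DMEM) and A2780 (RPMI 1640) cells, together with sublines made resistant by culture in rising concentrations of the parent oxindole, were treated with compound for 4 and 24 h respectively. Lysates (20 μg protein) separated by SDS-PAGE and blotted onto nitrocellulose. Phospho-eIF2α read by western blot: milk block, primary antibody overnight at 4 °C, HRP secondary antibody.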

[10] = target: Eukaryotic translation initiation factor 2 subunit 1 (Homo sapiens) (UniProt P05198); experiment: Induction of eIF2alpha phosphorylation in human MCF7 cells
[11] = Half life in rat at 10 mg/kg, iv; format: ADME, organism-based; design: dose 10 mg/kg, route intravenous; conditions: in vivo; how it was run: as §2
[12] = AUC in rat at 10 mg/kg, iv; format: ADME, organism-based; design: dose 10 mg/kg, route intravenous; conditions: plasma; how it was run: as §2
[13] = Half life in rat at 2.5 mg/kg, iv; format: ADME, organism-based; design: dose 2.5 mg/kg, route intravenous; conditions: in vivo; how it was run: as §2
[14] = AUC in rat at 2.5 mg/kg, iv; format: ADME, organism-based; design: dose 2.5 mg/kg, route intravenous; conditions: plasma; how it was run: as §2
[15] = AUC in rat at 5 mg/kg, iv; format: ADME, organism-based; design: dose 5 mg/kg, route intravenous; conditions: plasma; how it was run: as §2
[16] = Half life in rat at 5 mg/kg, iv; format: ADME, organism-based; design: dose 5 mg/kg, route intravenous; conditions: in vivo; how it was run: as §2
MCF7 [17] = experiment: Cytotoxicity against human MCF7 cells after 72 hrs at 0.5 uM by WST-1 assay; format: functional; conditions: MCF7, 72 h

Eukaryotic translation initiation factor 2 subunit 1 (Homo sapiens), sequence (P05198 whole entry): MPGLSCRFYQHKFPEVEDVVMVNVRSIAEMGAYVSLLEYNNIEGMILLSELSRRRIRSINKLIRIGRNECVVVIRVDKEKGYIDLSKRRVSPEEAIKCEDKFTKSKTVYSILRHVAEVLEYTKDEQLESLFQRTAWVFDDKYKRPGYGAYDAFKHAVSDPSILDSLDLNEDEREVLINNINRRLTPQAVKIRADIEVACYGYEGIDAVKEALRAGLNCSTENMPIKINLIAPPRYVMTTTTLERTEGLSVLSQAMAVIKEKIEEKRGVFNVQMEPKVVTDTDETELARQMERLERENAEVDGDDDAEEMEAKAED

SMILES	pIC50 (MCF7 [1]; Homo sapiens, MCF7, 72 h)	pIC50 (PC-3 [2]; Homo sapiens, PC-3, 72 h)	other results
COc1ccc2c(c1C)NC(=O)[C@]2(c1ccc(O)cc1)C1CCCCCC1	9.32	8.70	
COc1ccc2c(c1C)NC(=O)[C@@]2(c1ccc(O)cc1)C1CCCCCC1	< 6.00	< 6.00	
O=C1Nc2c(ccc(F)c2F)C1(c1ccc(O)cc1)c1ccc(O)cc1	7.70	6.16	Activity (PC-3 [3]): 5 mg/kg; AUC [4]: 6.77 µg·h/mL; half-life [5]: 1.7 h; pIC50 (MDA-MB-468): 7.70; selectivity ratio [6]: 0.4; pIC50 (MDA-MB-231): < 5.52; MTD [7]: 1 mg/kg
O=C1Nc2c(C(F)(F)F)cccc2C1(c1ccc(O)cc1)C1CCCCCC1 (racemic)	8.01	7.04	Activity (PC-3 [3]): 20 mg/kg; Activity (PC-3 [8]): >20 mg/kg; selectivity ratio [6]: 4; MTD [7]: 40 mg/kg
O=C1Nc2c(C(F)(F)F)cccc2C1(c1ccc(O)cc1)n1ccnc1 (racemic)	< 6.00	< 6.00	inhibition [9]: inactive; induction [10]: inactive
Cc1cc(C)c2c(c1)C(c1ccc(O)cc1)(c1ccc(F)cc1)C(=O)N2 (racemic)	7.40	6.68	
Cc1cc(C)c2c(c1)C(c1ccc(O)cc1)(C1CCCCCC1)C(=O)N2 (racemic)	< 6.00	< 6.00	
Cc1cc(F)cc2c1NC(=O)C2(c1ccc(O)cc1)C1CCCCCC1 (racemic)	< 6.00	< 6.00	
Cc1ccc2c(c1C)NC(=O)C2(c1ccc(O)cc1)C1CCCCCC1 (racemic)	7.72	< 6.00	
Cc1c(F)ccc2c1NC(=O)C2(c1ccc(O)cc1)C1CCCCCC1 (racemic)	7.70	7.52	
Cc1c(Cl)ccc2c1NC(=O)C2(c1ccc(O)cc1)C1CCCCCC1 (racemic)	7.29	6.82	
Cc1ccc2c(c1Cl)NC(=O)C2(c1ccc(O)cc1)C1CCCCCC1 (racemic)	8.55	7.77	
COc1ccc2c(c1C)NC(=O)C2(c1ccc(O)cc1)c1ccc(F)cc1 (racemic)	8.20	8.05	Activity (PC-3 [3]): 10 mg/kg; half-life [11]: 1.5 h; AUC [12]: 3.95 µg·h/mL; Activity (PC-3 [8]): <10 mg/kg; selectivity ratio [6]: 3; MTD [7]: 15 mg/kg
COc1ccc2c(c1C)NC(=O)C2(c1ccc(O)cc1)C1CCCC1 (racemic)	9.00	6.95	
COc1ccc2c(c1C)NC(=O)C2(c1ccc(O)cc1)C1CCCCC1 (racemic)	7.85	7.55	
O=C1Nc2c(ccc(F)c2F)C1(c1ccccc1)c1ccc(O)cc1 (racemic)	8.15	8.05	
O=C1Nc2c(ccc(F)c2F)C1(c1ccc(O)cc1)c1ccc(F)cc1 (racemic)	8.59	8.07	half-life [13]: 0.8 h; Activity (PC-3 [3]): 2.5 mg/kg; AUC [4]: 1.91 µg·h/mL; half-life [5]: 2.1 h; AUC [14]: 2.53 µg·h/mL; Activity (PC-3 [8]): <2.5 mg/kg; selectivity ratio [6]: 2; MTD [7]: 2.5 mg/kg
COc1ccc2c(c1C)NC(=O)C2(c1ccc(O)cc1)C1CCCCCC1 (racemic)	8.33	7.92	Activity (PC-3 [3]): 20 mg/kg; half-life [11]: 1.5 h; AUC [12]: 5.76 µg·h/mL; Activity (PC-3 [8]): 10 mg/kg; selectivity ratio [6]: 7; inhibition [9]: inactive; induction [10]: inactive; MTD [7]: 70 mg/kg
COc1ccc(C2(c3ccc(O)cc3)C(=O)Nc3c2ccc(F)c3F)cc1 (racemic)			pIC50 (MCF7 [1]; mcf7): 8.20; pIC50 (PC-3 [2]; pc-3): 8.66
Cc1ccc(C2(c3ccc(O)cc3)C(=O)Nc3c2ccc(F)c3F)cc1 (racemic)	8.77	9.10	
O=C1Nc2c(ccc(F)c2F)C1(c1ccc(O)cc1)C1CCCCC1 (racemic)			Activity (PC-3 [3]): 10 mg/kg; AUC [4]: 3.55 µg·h/mL; half-life [5]: 1.6 h; AUC [15]: 1.35 µg·h/mL; pIC50 (MCF7 [1]; mcf7): 7.89; pIC50 (PC-3 [2]; pc-3): 7.49; Activity (PC-3 [8]): <10 mg/kg; selectivity ratio [6]: 2; MTD [7]: 10 mg/kg; half-life [16]: 1.1 h
CCOc1ccc(C2(c3ccc(O)cc3)C(=O)Nc3c2ccc(F)c3F)cc1 (racemic)	7.96	7.62	

SMILES	pIC50 (MCF7 [1]; Homo sapiens, MCF7, 72 h)	pIC50 (PC-3 [2]; Homo sapiens, PC-3, 72 h)	other results
CCCOc1ccc(C2(c3ccc(O)cc3)C(=O)Nc3c2ccc(F)c3F)cc1 (racemic)	6.45	< 6.00	
CCCCCOc1ccc(C2(c3ccc(O)cc3)C(=O)Nc3c2ccc(F)c3F)cc1 (racemic)	< 6.00	< 6.00	
COc1ccc(C2(c3cccc(O)c3)C(=O)Nc3c2ccc(F)c3F)cc1 (racemic)	6.71	6.84	
O=C1Nc2c(ccc(F)c2F)C1(c1ccc(O)cc1)c1ccc(F)c(F)c1 (racemic)	8.11	7.72	
O=C1Nc2c(ccc(F)c2F)C1(c1ccc(O)cc1)c1cccs1 (racemic)	7.09	9.52	half-life [13]: 0.7 h; AUC [4]: 0.395 µg·h/mL; half-life [5]: 0.4 h; AUC [14]: 2.63 µg·h/mL
O=C1Nc2c(ccc(F)c2F)C1(c1ccncc1)c1ccc(O)cc1 (racemic)	7.43	6.96	
O=C1Nc2c(ccc(F)c2F)C1(c1ccc(O)cc1)c1cccnc1 (racemic)	7.20	< 6.00	
CCCC1(c2ccc(O)cc2)C(=O)Nc2c1ccc(F)c2F (racemic)	< 6.00	< 6.00	
CCCCCC1(c2ccc(O)cc2)C(=O)Nc2c1ccc(F)c2F (racemic)	7.02	8.96	
O=C1Nc2c(ccc(F)c2F)C1(c1ccc(O)cc1)C1CCCC1 (racemic)	7.92	8.09	half-life [13]: 1.1 h; AUC [4]: 1.85 µg·h/mL; half-life [5]: 3.7 h; AUC [14]: 2.4 µg·h/mL
O=C1Nc2c(ccc(F)c2F)C1(c1ccc(O)cc1)C1CCCCCC1 (racemic)	8.92	7.92	Activity (PC-3 [3]): 10 mg/kg; AUC [4]: 0.694 µg·h/mL; half-life [5]: 1.3 h; AUC [15]: 2.29 µg·h/mL; selectivity ratio [6]: 8; MTD [7]: > 40 mg/kg; half-life [16]: 2.1 h
O=C1Nc2c(ccc(F)c2F)C1(c1ccc(O)cc1)C1CCCCCCC1 (racemic)	< 6.00	< 6.00	
O=C1Nc2c(ccc(F)c2F)C1(CC1CCCCC1)c1ccc(O)cc1 (racemic)	6.99	< 6.00	
O=C1Nc2c(ccc(F)c2F)C1(Cc1ccccc1)c1ccc(O)cc1 (racemic)	< 6.00	< 6.00	
O=C1Nc2ccccc2C1(c1ccc(O)cc1)c1ccc(F)cc1 (racemic)	7.55	< 6.00	
O=C1Nc2ccccc2C1(c1ccc(O)cc1)C1CCCCCC1 (racemic)	6.61	< 6.00	
Cc1cccc2c1NC(=O)C2(c1ccc(O)cc1)C1CCCCCC1 (racemic)	< 6.00	< 6.00	
COc1ccc(C2(c3ccc(O)cc3)C(=O)Nc3c2ccc(F)c3F)cc1 (stereo in doubt; form 1)			pIC50 (MCF7 [1]; mcf7): 8.68; pIC50 (PC-3 [2]; pc-3): 8.70
O=C1Nc2c(ccc(F)c2F)C1(c1ccc(O)cc1)C1CCCCC1 (stereo in doubt; form 1)			pIC50 (MCF7 [1]; mcf7): 7.74; pIC50 (PC-3 [2]; pc-3): 8.04
COc1ccc(C2(c3ccc(O)cc3)C(=O)Nc3c2ccc(F)c3F)cc1 (stereo in doubt; form 2)			pIC50 (MCF7 [1]; mcf7): < 6.00; pIC50 (PC-3 [2]; pc-3): < 6.00
O=C1Nc2c(ccc(F)c2F)C1(c1ccc(O)cc1)C1CCCCC1 (stereo in doubt; form 2)			pIC50 (MCF7 [1]; mcf7): < 6.00; pIC50 (PC-3 [2]; pc-3): < 6.00
O=C1Nc2ccccc2C1(c1ccc(O)cc1)c1ccc(O)cc1 [OXYPHENISATINE]		< 6.00	inhibition at 0.5 µM (MCF7 [17]): 73%
